From PubChem
Exocytosis inh = blocks lytic granule exocytosis | TALL-104 LAMP-1 surface exposure, flow cytometry; cells stimulated with thapsigargin and PMA | inhibition, % at 10 µM | 360,000 compounds, 0.66% hits | AID 651702;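 active = inhibition above about 55%, limit read from the data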
CendR NRP1 mod = NRP-1/CendR interaction modulation | O14786 | inhibition, % at 25 µM | AID 602438 | FAM-RPARPAR peptide binding to NRP-1, fluorescence polarization | 360,000 compounds, 0.85% hits;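 active = inhibition or corrected inhibition above about 18%, plus a signal ratio from 0.5 to 1.5, limit read from the data, passing the limit was not always enough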
ASAP1 inh = blocks human ASAP1-stimulated Arf1 GTP hydrolysis. inhibition, % at 16.5 µM. Q9ULH1. 360,000 compounds, 0.19% hits. GDP FP detection. AID 624377; in the data active = inhibition above about 25%;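 note: 0% = vehicle with enzyme and substrate and 100% = no enzyme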
ARFGAP1 inh = rat ARFGAP1 inhibition; 360,000 compounds, 0.26% hits; AID 651572; Arfgap1-stimulated ARF1 GTP hydrolysis, GDP FP detection; inhibition, % at 16.5 µM; Q62848;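 active = inhibition above a per-plate limit, mean inhibition of low control wells plus 3 SD, cut at about 25% in these data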;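 note: 0% = DMSO wells with enzyme and 100% = wells lacking Arfgap1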
Target sequence (Q62848 1-136 limits assumed): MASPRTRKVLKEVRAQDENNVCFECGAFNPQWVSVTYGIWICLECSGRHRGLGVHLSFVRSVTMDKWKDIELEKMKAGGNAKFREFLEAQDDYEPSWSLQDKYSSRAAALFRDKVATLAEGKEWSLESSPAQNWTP
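Material: truncated rat Arfgap1 GAP domain; Incubation: compound-enzyme preincubation 20 min, reaction 120 min, detection 60 min, 25 °C; Read-out: percent inhibition of Arfgap1-stimulated GTP hydrolysis; Technique: FP, GDP Alexa 633 tracer displaced from anti-GDP antibody, 620/688 nm; Controls: No-Arfgap1 wells (100%) versus DMSO full-reaction wells (0%); Replication: single well per compound.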
V-ATPase pH = yeast V-ATPase proton transport regulation by pHLuorin; S. cerevisiae, pHLuorin cytosolic pH fluorescence; response, % at 10 µM; 350,000 compounds, 0.37% hits; in the data active = response mostly above about 7.3%, no sharp cut-off; inactive = mostly below about 5.4%; note: actives read high
VATPase regulator = modulates yeast V-ATPase proton transport; shares compounds with V-ATPase pH; S. cerevisiae pHLuorin cytosolic pH; response, % at 10 µM; 980 compounds, 2% hits; in the data active = response above about 24%;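 note: plate controls were vehicle wells for no effect and positive control wells for full effect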
An asterisk follows results filed as active; . = no result shown; ! = a repeat was not active. Most compounds without a hit are left out; they make up all but 2.2% or so of the library.

SMILES | Exocytosis inh | CendR NRP1 mod | ASAP1 inh | ARFGAP1 inh | V-ATPase pH | VATPase regulator
CC(=O)c1nn(-c2cccc(C)c2)cc1C(=O)c1cccc(Br)c1 | -9 | -2 | -10 | -5 | 5.5* | 1
Cc1cc(=O)oc2cc(NC(=O)c3c(Cl)cnn3C)ccc12 | -5 | 7 | 5 | -6 | 9.2* | 1
COc1ccc(C(=O)Nc2cc(C)nn2-c2ccc(F)cc2)cc1 | -7 | -6 | 6 | 3 | 11* | -4
COCc1cc(N2CCNC[C@@H]2C)ccc1N1CCN(Cc2ccccc2)[C@@H](C)C1 | . | . | 0 | 0 | . | .
O=C(CNS(=O)(=O)c1ccc(Br)s1)N1CCN(c2ccc(F)cc2)CC1 | 0 | 11 | 9 | 15 | 6 | .
C[C@H](CO)N1C[C@H](C)[C@@H](CN(C)C(=O)Nc2ccccc2)OCc2cn(nn2)CCCC1=O | . | . | -10 | -7 | . | .
COC(=O)C1=C(C)N(Cc2ccccc2C(F)(F)F)C(=NCc2cccc(C(F)(F)F)c2)NC1CCc1ccccc1 (centres undefined) | . | . | 2 | 12 | . | .
CC(=O)Nc1ccc(Nc2nc(C(F)(F)F)nc3c2nnn3Cc2ccccc2Cl)cc1 | -11 | -2 | -8 | 8 | -1 | .
CCOC(=O)C1=C(C)NC(SCC(=O)OC)=C(C#N)C1c1ccc(C(=O)OC)cc1 (centres undefined) | 1 | -12 | -1 | -2 | 9.9*! | -1
O=C1C(N2CCOCC2)=Cc2cccc3cccc1c23 | -3 | 118 | -2 | 2 | 0 | .
CCOC(=O)CSc1c(-c2ccc(Cl)cc2)[nH]c2ccccc12 | 1 | -1 | 2 | 9 | 8 | .
COc1ccc(NC(=S)N2CCN(C/C=C/c3ccccc3)CC2)c(OC)c1 | -3 | 4 | 4 | 3 | 12* | -1
COc1ccc(NC(=O)c2nnn(CC(=O)Nc3ccccc3OC)c2N)c(OC)c1 | 1 | 8 | -6 | 11 | 1 | .
O=C(C1CCC(CNS(=O)(=O)c2cccs2)CC1)N1CCN(c2ccc(Cl)cc2)CC1 (centres undefined) | 1 | -6 | 10 | -6 | -3 | .
FC(F)(F)c1ccccc1-n1c(-c2ccco2)n[nH]c1=S | -10 | 6 | -1 | -6 | -1 | .
C[n+]1cc[nH]c1SCC(=O)c1ccc(Cl)cc1 | -1 | -4 | -4 | -2 | 7.5* | 4
COc1ccc(N2CCN(CCC(N)=O)CC2)cc1 | -1 | 2 | -9 | -2 | 1 | .
COc1cccc(NC(=O)CN(C)CC(=O)Nc2ccc(C)c(S(=O)(=O)N3CCOCC3)c2)c1 | -8 | 0 | 3 | 14 | 2 | .
O=C(Nc1ccccc1)O[C@@H]1C[C@H]2CCCC(=O)N3CC[C@@H](C1)[C@@H]23 | -6 | 10 | -2 | 1 | -2 | .
CC(=O)N1CCN(c2ccc(N3CCN(Cc4ccccc4)[C@H](C)C3)c(C)c2)[C@@H](C)C1 | . | . | 22 | 14 | . | .
CC(C)(C)c1cc(C(=O)N/N=C/c2cc3c(cc2Br)OCO3)n[nH]1 | -1 | -3 | -1 | -1 | 11* | 6
Cc1ccc(S(=O)(=O)n2cnc(C)c2)cc1 | 6 | -12 | 2 | -6 | 13* | 1
Cc1oc(C(C)(C)C)cc1C(=O)Nc1cccc(/C=C\C(=O)O)c1 | -2 | 3 | 9 | -4 | 14* | -4
COc1cc(CN2C[C@@H](CO)O[C@@H](n3cnc4c(N(C)C(C)C)ncnc43)C2)cc(OC)c1OC | 0 | 18 | 3 | 6 | . | .
O=C(O)CSc1nnc(-c2ccccc2)o1 | 5 | 21 | 0 | -7 | 1 | -1
SMILES | Exocytosis inh | CendR NRP1 mod | ASAP1 inh | ARFGAP1 inh | V-ATPase pH | VATPase regulator
Cc1[nH]nc2c1C(c1cccc(C(F)(F)F)c1)NC2=O (centres undefined) | . | . | 3 | 1 | . | .
O=C(CCl)NN1C(=O)NC(c2ccccc2)(c2ccccc2)C1=O | -4 | 18 | -5 | -3 | 12* | 1
CS(=O)(=O)c1ccc2nc(NC(=O)c3ccc(NS(=O)(=O)c4ccc(F)c(F)c4)cc3)sc2c1 | 0 | -12 | 9 | 3 | 6 | .
COc1ccccc1CCn1cnc(-c2cccc(Br)c2)c1C(C)C | . | . | -8 | -3 | . | .
CCc1ccccc1NC(=O)CCC(=O)c1cccs1 | -8 | 0 | -3 | 5 | 0 | .
Cc1csc(SCC(=O)NC2CCC(C)CC2)n1 (centres undefined) | -1 | 1 | 3 | 8 | 7.5* | -6
